In ChEMBL document CHEMBL1127344, “Tridentate ligands containing the SNS donor atom set as a novel backbone for the development of technetium brain-imaging agents” (J Med Chem, 1994):

Key:
Rattus norvegicus [1] = species: Rattus norvegicus; assay: Tested for biodistribution of compound at 30 min in rat heart; type: ADME, organism-based; conditions: in vivo, 0.5 h
Method in brief: (§1)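 Wistar rats under ether anesthesia were dosed through the femoral vein with 0.1 mL of 99mTc complex (3-6 μCi) and dissected 5-60 min pi. Tissue radioactivity was γ-counted against a 1% injected-dose standard and expressed as % dose/organ. Blood and muscle were calculated from sample weight assuming 7% and 43% of body weight.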

Mus musculus [2] = species: Mus musculus; assay: Tested for biodistribution of compound at 30 min in mice stomach; type: ADME, organism-based; conditions: in vivo, 0.5 h
Method in brief: (§2)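 Male Swiss albino mice, at least five per group, received 0.1 mL (2-3 μCi) of HPLC-purified 99mTc complex reconstituted in 50% methanol by tail vein. They were killed by cardiectomy under light ether anesthesia at set times (1-60 min pi). Organs were weighed and γ-counted against a 1% injected-dose standard to give % dose/organ. Blood and muscle were taken as 7% and 43% of body weight.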

Rattus norvegicus [3] = species: Rattus norvegicus; assay: Tested for biodistribution of compound at 30 min in rat stomach; type: ADME, organism-based; conditions: in vivo, 0.5 h
Rattus norvegicus [4] = species: Rattus norvegicus; assay: Tested for biodistribution of compound at 30 min in rat brain; type: ADME, organism-based; conditions: in vivo, 0.5 h; method in brief: as §1
Mus musculus [5] = species: Mus musculus; assay: Tested for biodistribution of compound at 10 min in mice lungs; type: ADME, organism-based, Lung; conditions: in vivo; method in brief: as §2
Rattus norvegicus [6] = species: Rattus norvegicus; assay: Tested for biodistribution of compound at 10 min in rat liver; type: ADME, organism-based; conditions: in vivo; method in brief: as §1
Mus musculus [7] = species: Mus musculus; assay: Tested for biodistribution of compound at 1 min in mice intestine; type: ADME, organism-based; conditions: in vivo; method in brief: as §2
Rattus norvegicus [8] = species: Rattus norvegicus; assay: Tested for biodistribution of compound at 10 min in rat kidney; type: ADME, organism-based; conditions: in vivo; method in brief: as §1
Mus musculus [9] = species: Mus musculus; assay: Tested for biodistribution of compound at 5 min in mice stomach; type: ADME, organism-based; conditions: in vivo
Method in brief: (§3)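 Male Swiss albino mice, at least five per group, received HPLC-purified 99mTc complex by tail vein. The complex was reconstituted in 50% methanol (0.1 mL, 2-3 μCi). Mice were killed by cardiectomy under light ether at 1-60 min pi. Organs were weighed and γ-counted against a 1% injected-dose standard to give % dose/organ. Blood and muscle were taken as 7% and 43% of body weight.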

Rattus norvegicus [10] = species: Rattus norvegicus; assay: Tested for biodistribution of compound at 30 min in rat muscle; type: ADME, organism-based, Muscle tissue; conditions: in vivo, 0.5 h
Rattus norvegicus [11] = species: Rattus norvegicus; assay: Tested for biodistribution of compound at 60 min in rat l intestine; type: ADME, organism-based; conditions: in vivo, 1 h
Rattus norvegicus [12] = species: Rattus norvegicus; assay: Tested for biodistribution of compound at 30 min in rat l intestine; type: ADME, organism-based; conditions: in vivo, 0.5 h; method in brief: as §1
Rattus norvegicus [13] = species: Rattus norvegicus; assay: Tested for biodistribution of compound at 10 min in rat blood; type: ADME, organism-based; conditions: in vivo; method in brief: as §1
Rattus norvegicus [14] = species: Rattus norvegicus; assay: Tested for biodistribution of compound at 5 min in rat lungs; type: ADME, organism-based, Lung; conditions: in vivo
Rattus norvegicus [15] = species: Rattus norvegicus; assay: Tested for biodistribution of compound at 60 min in rat liver; type: ADME, organism-based; conditions: in vivo, 1 h
Rattus norvegicus [16] = species: Rattus norvegicus; assay: Tested for biodistribution of compound at 30 min in rat lungs; type: ADME, organism-based, Lung; conditions: in vivo, 0.5 h
Rattus norvegicus [17] = species: Rattus norvegicus; assay: Tested for biodistribution of compound at 60 min in rat spleen; type: ADME, organism-based; conditions: in vivo, 1 h
Rattus norvegicus [18] = species: Rattus norvegicus; assay: Tested for biodistribution of compound at 30 min in rat liver; type: ADME, organism-based; conditions: in vivo, 0.5 h
Rattus norvegicus [19] = species: Rattus norvegicus; assay: Tested for biodistribution of compound at 10 min in rat lungs; type: ADME, organism-based, Lung; conditions: in vivo; method in brief: as §1
Mus musculus [20] = species: Mus musculus; assay: Tested for biodistribution of compound at 1 min in mice heart; type: ADME, organism-based; conditions: in vivo; method in brief: as §2
Mus musculus [21] = species: Mus musculus; assay: Tested for biodistribution of compound at 1 min in mice muscle; type: ADME, organism-based, Muscle tissue; conditions: in vivo; method in brief: as §2
Mus musculus [22] = species: Mus musculus; assay: Tested for biodistribution of compound at 60 min in mice intestine; type: ADME, organism-based; conditions: in vivo, 1 h; method in brief: as §3
Mus musculus [23] = species: Mus musculus; assay: Tested for biodistribution of compound at 5 min in mice blood; type: ADME, organism-based; conditions: in vivo; method in brief: as §3
Mus musculus [24] = species: Mus musculus; assay: Tested for biodistribution of compound at 30 min in mice spleen; type: ADME, organism-based; conditions: in vivo, 0.5 h; method in brief: as §2
Mus musculus [25] = species: Mus musculus; assay: Tested for biodistribution of compound at 30 min in mice heart; type: ADME, organism-based; conditions: in vivo, 0.5 h; method in brief: as §2
Mus musculus [26] = species: Mus musculus; assay: Tested for biodistribution of compound at 60 min in mice lungs; type: ADME, organism-based, Lung; conditions: in vivo, 1 h; method in brief: as §3
Rattus norvegicus [27] = species: Rattus norvegicus; assay: Tested for biodistribution of compound at 5 min in rat liver; type: ADME, organism-based; conditions: in vivo
Rattus norvegicus [28] = species: Rattus norvegicus; assay: Tested for biodistribution of compound at 10 min in rat intestine; type: ADME, organism-based; conditions: in vivo; method in brief: as §1
Rattus norvegicus [29] = species: Rattus norvegicus; assay: Tested for biodistribution of compound at 10 min in rat brain; type: ADME, organism-based; conditions: in vivo; method in brief: as §1
Mus musculus [30] = species: Mus musculus; assay: Tested for biodistribution of compound at 5 min in mice kidney; type: ADME, organism-based; conditions: in vivo; method in brief: as §3
Mus musculus [31] = species: Mus musculus; assay: Tested for biodistribution of compound at 1 min in mice kidney; type: ADME, organism-based; conditions: in vivo; method in brief: as §2
Mus musculus [32] = species: Mus musculus; assay: Tested for biodistribution of compound at 1 min in mice liver; type: ADME, organism-based; conditions: in vivo; method in brief: as §2
Rattus norvegicus [33] = species: Rattus norvegicus; assay: Tested for biodistribution of compound at 30 min in rat s. intestine; type: ADME, organism-based; conditions: in vivo, 0.5 h
Rattus norvegicus [34] = species: Rattus norvegicus; assay: Tested for biodistribution of compound at 10 min in rat heart; type: ADME, organism-based; conditions: in vivo; method in brief: as §1
Mus musculus [35] = species: Mus musculus; assay: Tested for biodistribution of compound at 1 min in mice stomach; type: ADME, organism-based; conditions: in vivo; method in brief: as §2
Rattus norvegicus [36] = species: Rattus norvegicus; assay: Tested for biodistribution of compound at 5 min in rat kidney; type: ADME, organism-based; conditions: in vivo
Rattus norvegicus [37] = species: Rattus norvegicus; assay: Tested for biodistribution of compound at 5 min in rat l intestine; type: ADME, organism-based; conditions: in vivo
Rattus norvegicus [38] = species: Rattus norvegicus; assay: Tested for biodistribution of compound at 5 min in rat heart; type: ADME, organism-based; conditions: in vivo
Rattus norvegicus [39] = species: Rattus norvegicus; assay: Tested for biodistribution of compound at 60 min in rat stomach; type: ADME, organism-based; conditions: in vivo, 1 h
Rattus norvegicus [40] = species: Rattus norvegicus; assay: Tested for biodistribution of compound at 60 min in rat muscle; type: ADME, organism-based, Muscle tissue; conditions: in vivo, 1 h
Rattus norvegicus [41] = species: Rattus norvegicus; assay: Tested for biodistribution of compound at 60 min in rat s. intestine; type: ADME, organism-based; conditions: in vivo, 1 h
Rattus norvegicus [42] = species: Rattus norvegicus; assay: Tested for biodistribution of compound at 10 min in rat s. intestine; type: ADME, organism-based; conditions: in vivo; method in brief: as §1
Mus musculus [43] = species: Mus musculus; assay: Tested for biodistribution of compound at 10 min in mice spleen; type: ADME, organism-based; conditions: in vivo; method in brief: as §2
Rattus norvegicus [44] = species: Rattus norvegicus; assay: Tested for biodistribution of compound at 5 min in rat muscle; type: ADME, organism-based, Muscle tissue; conditions: in vivo
Rattus norvegicus [45] = species: Rattus norvegicus; assay: Tested for biodistribution of compound at 60 min in rat lungs; type: ADME, organism-based, Lung; conditions: in vivo, 1 h
Rattus norvegicus [46] = species: Rattus norvegicus; assay: Tested for biodistribution of compound at 5 min in rat spleen; type: ADME, organism-based; conditions: in vivo
Rattus norvegicus [47] = species: Rattus norvegicus; assay: Tested for biodistribution of compound at 5 min in rat stomach; type: ADME, organism-based; conditions: in vivo
Mus musculus [48] = species: Mus musculus; assay: Tested for biodistribution of compound at 10 min in mice urine; type: ADME, organism-based; conditions: in vivo; method in brief: as §2

[4-methoxythio)phenolato][N,N-bis(2-mercaptoethyl)-N',N'-diethylethylenediamine] oxotechnetium
Dose/organ (Rattus norvegicus [1]): 0.17%
Dose/organ (Mus musculus [2]): 1.24%
Dose/organ (Rattus norvegicus [3]): 2.19%
Dose/organ (Rattus norvegicus [4]): 0.53%
Dose/organ (Mus musculus [5]): 9.78%
Dose/organ (Rattus norvegicus [6]): 24.09%
Dose/organ (Mus musculus [7]): 2.61%
Dose/organ (Rattus norvegicus [8]): 4.26%
Dose/organ (Mus musculus [9]): 0.96%
Dose/organ (Rattus norvegicus [10]): 16.52%
Dose/organ (Rattus norvegicus [11]): 1.05%
Dose/organ (Rattus norvegicus [12]): 1.27%
Dose/organ (Rattus norvegicus [13]): 17.72%
Dose/organ (Rattus norvegicus [14]): 9.38%
Dose/organ (Rattus norvegicus [15]): 35.74%
Dose/organ (Rattus norvegicus [16]): 2.08%
Dose/organ (Rattus norvegicus [17]): 0.46%
Dose/organ (Rattus norvegicus [18]): 29.63%
Dose/organ (Rattus norvegicus [19]): 7.78%
Dose/organ (Mus musculus [20]): 3.6%
Dose/organ (Mus musculus [21]): 17.26%
Dose/organ (Mus musculus [22]): 33.7%
Dose/organ (Mus musculus [23]): 2.02%
Dose/organ (Mus musculus [24]): 0.38%
Dose/organ (Mus musculus [25]): 0.19%
Dose/organ (Mus musculus [26]): 1.79%
Dose/organ (Rattus norvegicus [27]): 19.32%
Dose/organ (Rattus norvegicus [28]): 2.7%
Dose/organ (Rattus norvegicus [29]): 1.16%
Dose/organ (Mus musculus [30]): 3.14%
Dose/organ (Mus musculus [31]): 1.7%
Dose/organ (Mus musculus [32]): 1.96%
Dose/organ (Rattus norvegicus [33]): 7.55%
Dose/organ (Rattus norvegicus [34]): 0.51%
Dose/organ (Mus musculus [35]): 0.15%
Dose/organ (Rattus norvegicus [36]): 3.22%
Dose/organ (Rattus norvegicus [37]): 2.64%
Dose/organ (Rattus norvegicus [38]): 0.64%
Dose/organ (Rattus norvegicus [39]): 2.05%
Dose/organ (Rattus norvegicus [40]): 10.6%
Dose/organ (Rattus norvegicus [41]): 8.15%
Dose/organ (Rattus norvegicus [42]): 6.34%
Dose/organ (Mus musculus [43]): 0.36%
Dose/organ (Rattus norvegicus [44]): 28.6%
Dose/organ (Rattus norvegicus [45]): 1.14%
Dose/organ (Rattus norvegicus [46]): 0.58%
Dose/organ (Rattus norvegicus [47]): 2.18%
Dose/organ (Mus musculus [48]): 1.1%
